Data on 21 molecules can be found in ChEMBL document CHEMBL2385077, “Synthesis, local anaesthetic and antiarrhythmic activities of N-alkyl derivatives of proline anilides” (Eur J Med Chem, 2013).

The source made the active and inactive calls. Where only a bound is given, the exact number is not on record here.

In data set [1] the test system is Rattus norvegicus. Description: Anesthetic effect in Wistar rat assessed as increase in depth of anesthesia after 35 mins by infiltration local anaesthetic activity assay relative to control. Type of data set: functional, organism-based. In outline: (§1)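 Shaved lumbar back skin of Wistar rats; electrical stimulation threshold for surface muscle contraction found first (rectangular pulses, 0.36 to 14.0 V, 0.3 ms, 50 Hz). 0.5% compound in saline given as 0.2 ml intradermal plus 0.2 ml subcutaneous. Threshold re-measured at 3 and 5 min, then every 5 min until back to baseline. Depth is % threshold change from initial; >2-fold rise = 100% anaesthesia. Six rats per compound.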

The nature of data set [2]: Toxicity in iv dosed Swiss albino mouse after 72 hrs. Type of data set: organism-based. The conditions noted are these: in vivo. A digest of the protocol: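 Albino Swiss mice of both sexes, 18-22 g, received aqueous solutions via tail vein at increasing doses. Mortality and behavioural changes followed for 72 h. LD50 reported in mg/kg with range in parentheses.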
The next data set relates to Oryctolagus cuniculus. Description: Surface anesthetic effect in New Zealand white rabbit assessed as time duration. Type of data set: functional. In outline: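 Rabbit corneal reflex test: 1% aqueous solution (0.25 ml) instilled into the conjunctival sac over 30 sec. Cornea touched with a pointer (up to 100 per series) at 8, 10, 12 and 15 min, then every 5 min. Six animals per compound; mean ± SEM.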

The test system of data set [3] is Mus musculus. Description: Antiarrhythmic activity in iv dosed Swiss albino mouse assessed as inhibition of calcium chloride-induced cardiac arrhythmia after 15 mins. Type of data set: functional. The conditions noted are these: Heart, 0.25 h. A digest of the protocol: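 Swiss albino mice received compound i.v. at doses up to ½ LD50 (acute i.v. toxicity measured beforehand). Fifteen minutes later arrhythmia was provoked by i.v. calcium chloride (3%, 280 mg/kg). ED50 was taken as the mean effective dose preventing arrhythmia-associated mortality, and was determined only when below ½ LD50.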

For data set [4], the system named is Mus musculus. Description: Antiarrhythmic index, ratio of LD50 for Swiss albino mouse to ED50 for calcium chloride-induced Swiss albino mouse. Type of data set: functional, Heart. In outline: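 ED50 taken as mean effective dose preventing arrhythmia-associated death, reported only when below ½ LD50. LD50 from acute i.v. toxicity in mice. Index computed as LD50/ED50.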

The test system of data set [5] is Rattus norvegicus. Description: Anesthetic effect in Wistar rat assessed as duration of blockage of muscle contraction by infiltration local anaesthetic activity assay. Type of data set: functional, Muscle tissue. In outline: as §1
The subject of data set [6] is Rattus norvegicus. Description: Anesthetic effect in Wistar rat assessed as time taken for blockage of muscle contraction by infiltration local anaesthetic activity assay. Type of data set: functional, Muscle tissue. A digest of the protocol: as §1
Data set [7] deals with Rattus norvegicus. Description: Anesthetic effect in Wistar rat assessed as duration of complete blockage of muscle contraction by infiltration local anaesthetic activity assay. Type of data set: functional, Muscle tissue. A digest of the protocol: as §1
The subject of data set [8] is Rattus norvegicus. Description: Anesthetic effect in Wistar rat assessed as increase in threshold value by infiltration local anaesthetic activity assay relative to control. Type of data set: functional. In outline: as §1

For `CCCCN1CCCC1C(=O)Nc1ccccc1C` (racemic), the outcome with Rattus norvegicus [1] was inactive.
`CCCCN1CCCC1C(=O)Nc1ccccc1C(F)(F)F.Cl` (mixture of isomers): the LD50 at 72 h in data set [2] worked out at 35.5 mg/kg. Also, in the data set with Oryctolagus cuniculus, the Time was 20.4 min. Moreover, the ED50 in the data set with Mus musculus [3] was 5.8 mg/kg. In the data set with Mus musculus [4], the “Ratio LD50/ED50” value was 6.1.
Molecule `Cc1ccccc1NC(=O)[C@@H]1CCCN1Cc1ccccc1.Cl` yielded an LD50 at 72 h in data set [2] of 35.5 mg/kg. Moreover, the ED50 with Mus musculus [3] worked out at 10.9 mg/kg. Also, the “Ratio LD50/ED50” value in the data set with Mus musculus [4] stood at 3.3.
Molecule `CCCCCN1CCCC1C(=O)Nc1ccccc1C.Cl` (mixture of isomers) came in with an LD50 at 72 h in data set [2] of 32.5 mg/kg. In the data set with Oryctolagus cuniculus, the Time is 59.8 min. The ED50 in the data set with Mus musculus [3] was 5.5 mg/kg. The “Ratio LD50/ED50” value in the data set with Mus musculus [4] is on record as 5.9.
In [2], `CCCCN1CCCC1C(=O)Nc1ccc(Br)cc1Br.Cl` (mixture of isomers) displayed an LD50 at 72 h of 239 mg/kg. Besides, in the data set with Mus musculus [3], the median effective dose (ED50) turned out to be 69 mg/kg. In addition, in the data set on Mus musculus [4], the “Ratio LD50/ED50” value was 3.5.
Molecule `Cc1ccc(NC(=O)C2CCCN2C2CCCCC2)c(C)c1.Cl` (mixture of isomers) came in with an LD50 at 72 h in data set [2] of 65 mg/kg. Besides, the Time was determined as 73.2 min in the data set with Oryctolagus cuniculus, 126.3 min in the data set with Rattus norvegicus [5] and 1 min with Rattus norvegicus [6]. Further, the ED50 with Mus musculus [3] is 8.9 mg/kg. The “Ratio LD50/ED50” value in the data set on Mus musculus [4] was 7.3.
In data set [2], `Cc1cc(C)c(NC(=O)C2CCCN2C2CCCCC2)c(C)c1.Cl` (stereo not drawn) [CYCLOMECAINE] gave a median lethal dose (LD50) at 72 h of 15 mg/kg. Further, in the data set with Oryctolagus cuniculus, the Time is recorded as 124.5 min. Further, in the data set on Mus musculus [3], the 50% effective dose (ED50) was 2.9 mg/kg. Moreover, the “Ratio LD50/ED50” value with Mus musculus [4] came out at 5.2.
In turn, `CCCN1CCCC[C@H]1C(=O)Nc1c(C)cccc1C` [ROPIVACAINE] came in with a 50% lethal dose (LD50) at 72 h in [2] of 14.1 mg/kg. The Time in the data set with Oryctolagus cuniculus was 58.4 min; in the data set on Rattus norvegicus [7], 58.8 min; with Rattus norvegicus [5], 80 min; in the data set with Rattus norvegicus [6], 1 min. Also, the median effective dose (ED50) with Mus musculus [3] was 3.7 mg/kg. For the same molecule, the “Ratio LD50/ED50” value in the data set on Mus musculus [4] worked out at 3.8.
`CCCCN1CCCC1C(=O)Nc1ccc(Cl)cc1Cl.Cl` (mixture of isomers) had an LD50 at 72 h in [2] of 32.5 mg/kg. For the same molecule, the 50% effective dose (ED50) in the data set with Mus musculus [3] is more than 16.3 mg/kg.
The molecule `CCCCN1CCCC1C(=O)Nc1ccccc1CC.Cl` (mixture of isomers) returned an LD50 at 72 h in data set [2] of 30 mg/kg. Also, the Time in the data set with Oryctolagus cuniculus is recorded as 12.7 min. The 50% effective dose (ED50) in the data set on Mus musculus [3] was found to be 7.1 mg/kg. In addition, in the data set on Mus musculus [4], the “Ratio LD50/ED50” value was determined as 4.2.
In data set [2], `CCCCCCN1CCCC1C(=O)Nc1ccccc1C.Cl` (mixture of isomers) displayed an LD50 at 72 h of 35.5 mg/kg. Further, the Time in the data set with Oryctolagus cuniculus is listed as 75.7 min; with Rattus norvegicus [5] it was 115 min; in the data set on Rattus norvegicus [6], 1 min. The 50% effective dose (ED50) in the data set on Mus musculus [3] was 5.6 mg/kg. Besides, the “Ratio LD50/ED50” value in the data set on Mus musculus [4] came to 6.3.
`CCN1CCCC1C(=O)Nc1ccccc1C.Cl` (mixture of isomers) showed a median lethal dose (LD50) at 72 h in data set [2] of 36.8 mg/kg. The ED50 in the data set with Mus musculus [3] was more than 18.4 mg/kg.
In [2], `CCCCN1CCCC1C(=O)Nc1ccccc1C.Cl` (mixture of isomers) displayed an LD50 at 72 h of 16.3 mg/kg. Also, the Time in the data set with Oryctolagus cuniculus is on record as 49.4 min; with Rattus norvegicus [7], 12.5 min; in the data set with Rattus norvegicus [6], 1 min. For the same molecule, the ED50 with Mus musculus [3] was found to be 5.4 mg/kg. Further, the “Ratio LD50/ED50” value in the data set with Mus musculus [4] is 3.
Consider `CCCCN1CCCC1C(=O)Nc1ccccc1I.Cl` (mixture of isomers), for which, in data set [2], the 50% lethal dose (LD50) at 72 h worked out at 41 mg/kg. The Time in the data set with Oryctolagus cuniculus is recorded as 20.3 min. For the same molecule, in the data set on Mus musculus [3], the ED50 was determined as 7.3 mg/kg. Further, the “Ratio LD50/ED50” value in the data set on Mus musculus [4] came to 5.6.
In [2], `CCCCN1CCCCC1C(=O)Nc1c(C)cccc1C` (stereo not drawn) [BUPIVACAINE] returned an LD50 at 72 h of 8.9 mg/kg. In addition, the Time with Oryctolagus cuniculus turned out to be 94 min; in the data set with Rattus norvegicus [7], 102.5 min; in the data set with Rattus norvegicus [5] it was 155 min; in the data set with Rattus norvegicus [6], 1 min. Moreover, in the data set with Mus musculus [3], the ED50 was found to be 3.5 mg/kg. In the data set on Mus musculus [4], the “Ratio LD50/ED50” value came to 2.5.
Regarding `Cc1ccccc1NC(=O)[C@@H]1CCCN1C.Cl`, the LD50 at 72 h in data set [2] came out at 32.5 mg/kg. The median effective dose (ED50) in the data set with Mus musculus [3] was more than 16.3 mg/kg.
For `CCCCN1CCCC1C(=O)Nc1ccc(C)cc1C.Cl` (mixture of isomers), the 50% lethal dose (LD50) at 72 h in [2] worked out at 60 mg/kg. For the same molecule, the Time in the data set with Oryctolagus cuniculus is reported as 59 min. For the same molecule, in the data set with Mus musculus [3], the ED50 was more than 30 mg/kg.
Take `Cl.O=C(Nc1ccccc1Cl)C1CCCN1C1CCCCC1` (mixture of isomers): the LD50 at 72 h in data set [2] was found to be 95 mg/kg. In the data set on Oryctolagus cuniculus, the Time was 41.3 min. Also, in the data set with Mus musculus [3], the ED50 stood at 13.7 mg/kg. Besides, in the data set with Mus musculus [4], the “Ratio LD50/ED50” value was 6.9.
`CCCCN1CCCC1C(=O)Nc1c(C)cccc1C.Cl` (mixture of isomers) displayed an LD50 at 72 h in data set [2] of 9.2 mg/kg. Moreover, the results for the Time with Oryctolagus cuniculus, in the data set on Rattus norvegicus [7] and with Rattus norvegicus [6] were 57.5 min, 20 min and 1 min, respectively. In addition, the Activity in the data set on Rattus norvegicus [8] is 90%. For the same molecule, the 50% effective dose (ED50) with Mus musculus [3] was more than 4.6 mg/kg.
Take `CCN(CC)CC(=O)Nc1c(C)cccc1C` [LIDOCAINE]: the Time with Oryctolagus cuniculus is on record as 37.8 min. Moreover, the ED50 with Mus musculus [3] turned out to be 7.7 mg/kg.
In data set [2], `Cc1ccccc1NC(=O)C1CCCN1C1CCCCC1.Cl` (mixture of isomers) had an LD50 at 72 h of 12.9 mg/kg. The Time with Oryctolagus cuniculus came out at 46.5 min. In addition, the ED50 in the data set with Mus musculus [3] is more than 6.5 mg/kg.

Usually LD50 stands for the dose at which mortality reaches 50%. A low value points to greater toxicity. Usually ED50 stands for the midpoint of the dose-response relation.
